Activity calls are given as the source filed them. The calls are words filed in the database; no cut-off is given here.
Legend:
[1] = system: HeLa; assay: Cytotoxicity against human HeLa cells assessed as inhibition of cell growth measured after 48 hrs by MTT assay; format: functional, cell-based
Summary of the method: (§1)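 MTT assay. Cells were exposed for 48 h to increasing concentrations of compound. Ovarian A2780 was paired with its P-gp-overexpressing A2780AD counterpart, and HeLa with HeLa β3, which overexpresses the tubulin β3 isotype. IC50 is the mean ± SD of three independent experiments.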

[2] = system: A549; assay: Cytotoxicity against human A549 cells assessed as inhibition of cell growth measured after 48 hrs by MTT assay; format: functional, cell-based; conditions: A549, 48 h
[3] = Ratio of IC50 for cytotoxicity against human […] assessed as inhibition of cell growth measured after 48 hrs to IC50 for cytotoxicity against human A2780 cells assessed as inhibition of cell growth measured after 48 hrs; format: functional
Summary of the method: (§2)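 MTT assay: cells exposed to increasing compound concentrations for 48 h. Lines were A2780 and its P-gp-overexpressing A2780AD counterpart, and HeLa and HeLa β3 (tubulin β3-overexpressing). IC50 is the mean ± SD of three independent experiments. R/S is the IC50 in the resistant line divided by that in the parental line.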

[4] = system: A2780; assay: Cytotoxicity against human A2780AD cells assessed as inhibition of cell growth measured after 48 hrs by MTT assay; format: functional, cell-based; conditions: A2780, 48 h; summary of the method: as §1
[5] = Ratio of IC50 for cytotoxicity against human HeLa cells overexpressing tubulin beta3 assessed as inhibition of cell growth measured after 48 hrs to IC50 for cytotoxicity against human HeLa cells assessed as inhibition of cell growth measured after 48 hrs; format: functional; summary of the method: as §2
[6] = molecular target: Tubulin (Homo sapiens) (UniProt P68371+Q9H4B7+P0DPH7+P68366+Q13509+Q71U36+P04350+Q3ZCM7+P07437+P68363+Q9BQE3+Q6PEY2+Q13885+Q9BVA1+Q9BUF5); assay: Binding affinity to microtubule polymerization (unknown origin) assessed as formation of microtubule at 27.5 uM measured for 2 hrs by plate reader method; format: protein-complex assay
Summary of the method: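 25 μM tubulin in GAB buffer with compound at 27.5 μM or DMSO vehicle; podophyllotoxin 27.5 μM as destabiliser control. Polymerisation started by raising temperature from 4 to 37 °C at time 0; microtubule formation followed as absorbance increase over time.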

[7] = system: A2780; assay: Cytotoxicity against human A2780 cells assessed as inhibition of cell growth measured after 48 hrs by MTT assay; format: functional, cell-based; conditions: A2780, 48 h; summary of the method: as §1
[8] = system: HeLa; assay: Cytotoxicity against human HeLa cells overexpressing tubulin beta3 assessed as inhibition of cell growth measured after 48 hrs by MTT assay; format: functional, cell-based; summary of the method: as §1
[9] = Induction of Pro-apoptosis in human HL-60 cells assessed as increase in apoptotic cells at 25 uM after 24 hrs by TMRM dye based flow cytometric analysis; format: functional
[10] = system: NIH3T3; assay: Cytotoxicity against mouse NIH3T3 cells assessed as inhibition of cell growth measured after 24 hrs by neutral red uptake assay; format: functional, cell-based; conditions: NIH3T3, 24 h
Summary of the method: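 Neutral red uptake viability test. NIH3T3 fibroblasts or primary human oral epithelial cells were exposed to compound at 0.1 to 120 μM. EC50 was derived, with SD below 5%.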

[11] = Induction of Pro-apoptosis in human HL-60 cells assessed as increase in apoptotic cells at 10 uM after 24 hrs by TMRM dye based flow cytometric analysis; format: functional
[12] = Induction of Pro-apoptosis in human HL-60 cells assessed as increase in apoptotic cells at 50 uM after 48 hrs by TMRM dye based flow cytometric analysis; format: functional
[13] = Induction of Pro-apoptosis in human HL-60 cells assessed as increase in apoptotic cells at 20 uM after 48 hrs by TMRM dye based flow cytometric analysis; format: functional
[14] = system: HL-60; assay: Induction of autophagy in human HL-60 cells assessed as increase in LC3-II protein level at 10 uM in presence of chloroquine […] by Immunoblotting analysis; format: functional, cell-based
[15] = system: Emu-TCL1; assay: Induction of apoptosis in mouse Emu-TCL1 cells model of CLL assessed as mitochondrial membrane depolarization at 10 uM after 48 hrs by TMRM dye based flow cytometric analysis; format: functional, cell-based
Summary of the method: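 Splenocytes from Eμ-TCL1 leukaemic mice were treated with 10 μM or DMSO vehicle for 48 h, then TMRM-loaded. Flow cytometry gave the percentage of TMRM-low cells as mean ± SD (n = 3).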

[16] = system: HL-60; assay: Induction of autophagy in human HL-60 cells assessed as increase in LC3-II protein level at 10 uM measured up to 1 hr by Immunoblotting analysis; format: functional, cell-based
[17] = Induction of Pro-apoptosis in human HL-60 cells assessed as increase in apoptotic cells at 10 uM after 48 hrs by Annexin-V/PI-staining based flow cytometry; format: functional
[18] = system: HL-60; assay: Induction of autophagy in human HL-60 cells assessed as increase in p62 protein level at 10 uM […] by Immunoblotting analysis; format: functional, cell-based
[19] = system: SCC-4; assay: Cytotoxicity against human SCC-4 cells assessed as reduction in cell viability measured after 48 hrs by alamar blue viability assay; format: functional, cell-based; conditions: SCC-4, 48 h
Summary of the method: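 Oral squamous carcinoma cells were exposed for 48 h to at least 8 increasing concentrations. Viability was read by AlamarBlue. IC50 is the concentration that halves viability, taken as the mean ± SD of at least three independent experiments.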

[20] = system: SCC-4; assay: Induction of autophagy in human SCC-4 cells assessed as increase in LC3-II to LC3-I ratio at 10 uM incubated for 30 mins in presence of EBSS followed by compound addition and measured after 3 hrs by Western blot analysis; format: functional, cell-based
Summary of the method: (§3)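 SCC4 cells were pre-incubated with or without EBSS for 30 min, then given 10 μM compound, with 10 μM chloroquine as reference, for 3 h. LC3-I/II was assessed by Western blot with GAPDH loading control. The LC3-II/LC3-I ratio came from densitometry, as mean ± SEM of four experiments, with an unpaired one-tailed t-test.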

[21] = system: SCC-4; assay: Induction of apoptosis in human SCC-4 cells assessed as increase in apoptotic cells at 2 uM after 48 hrs by Annexin V-FITC/PI staining based flow cytometry method; format: functional, cell-based
Summary of the method: (§4)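 SCC4 cells were treated at 0.5 or 2 μM for 48 h, then stained with Annexin V/PI and analysed by flow cytometry. Data are mean ± SEM of three independent experiments, with an unpaired one-tailed t-test versus vehicle.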

[22] = system: SCC-4; assay: Induction of apoptosis in human SCC-4 cells assessed as increase in apoptotic cells at 0.5 uM after 48 hrs by Annexin V-FITC/PI staining based flow cytometry method; format: functional, cell-based; summary of the method: as §4
[23] = system: SCC-4; assay: Induction of autophagy in human SCC-4 cells assessed as increase in LC3-II to LC3-I ratio at 10 uM in absence of EBSS measured after 3 hrs by Western blot analysis; format: functional, cell-based; summary of the method: as §3

SMILES: COc1cc([C@@H]2c3cc4c(cc3[C@H](O)[C@H]3COC(=O)[C@H]23)OCO4)cc(OC)c1OC [PODOFILOX]
- IC50 [1]: 17 nM
- IC50 [2]: 12 nM
- Ratio IC50 [3]: 1.33
- IC50 [4]: 20 nM
- Ratio IC50 [5]: 0.82
- Activity [6]: Active
- IC50 [7]: 15 nM
- IC50 [8]: 14 nM

SMILES: CC(=O)OC1=C(c2cccc3ccccc23)Oc2cc3c(cc2-n2cccc21)OCO3
- Activity [9]: >=50%
- EC50 [10]: 150 nM
- Activity [11]: >=50%

SMILES: CC(=O)OC1=C(c2cccc3ccccc23)Oc2ccc(N3CCN(C(C)=O)CC3)cc2-n2cccc21
- Activity [12]: >=70%
- Activity [13]: <30%

SMILES: O=C(OC1=C(c2cccc3ncccc23)Oc2cc3ccccc3cc2-n2cccc21)c1cccnc1
- Activity [14]: Active
- Activity [15]: Active
- Activity [16]: Active
- Activity [17]: >=70%
- Activity [18]: Active
- EC50 [10]: 6000 nM

SMILES: CCN(CC)C(=O)OC1=C(c2cccc3ccccc23)Oc2ccc(N3CCN(C)CC3)cc2-n2cccc21
- Activity [15]: Active
- Activity [17]: <30%
- EC50 [10]: 5000 nM

SMILES: CC(=O)OC1=C(c2cccc3cccnc23)Oc2cc3ccccc3cc2-n2cccc21
- IC50 [19]: 130 nM
- Activity [17]: >=70%
- Activity [20]: Active
- Activity [21]: Active
- Activity [22]: Active
- Activity [23]: Active

SMILES: CC(=O)OC1=C(c2cccc3ccccc23)Oc2ccc(C)cc2-n2cccc21
- Activity [9]: >=50%
- EC50 [10]: 300 nM
- Activity [11]: <30%

SMILES: CCN(CC)CCCC(C)Nc1ccnc2cc(Cl)ccc12 (stereo not drawn)
- Activity [20]: Active
- Activity [23]: Active
